ChEMBL document CHEMBL4130456 (ACS Med Chem Lett, 2017)
Calls of active or inactive are those of the source. The calls are words filed in the database; no cut-off is given here.

Experiments:
[1] = target: T1, Phosphatidylinositol 4,5-bisphosphate 3-kinase catalytic subunit alpha isoform (Homo sapiens, UniProt P42336); experiment: Inhibition of recombinant PI3Kalpha (unknown origin) using phosphatidyl inositol/n-Octyl-glucoside as substrate measured after 30 mins by KinaseGlo assay
[2] = target: T2, Phosphatidylinositol 4,5-bisphosphate 3-kinase catalytic subunit beta isoform (Homo sapiens, UniProt P42338); experiment: Inhibition of recombinant PI3Kbeta (unknown origin) using phosphatidyl inositol/n-Octyl-glucoside as substrate measured after 60 mins by KinaseGlo assay
T2 sequence (P42338 whole entry, the tested form may be a part, canonical isoform): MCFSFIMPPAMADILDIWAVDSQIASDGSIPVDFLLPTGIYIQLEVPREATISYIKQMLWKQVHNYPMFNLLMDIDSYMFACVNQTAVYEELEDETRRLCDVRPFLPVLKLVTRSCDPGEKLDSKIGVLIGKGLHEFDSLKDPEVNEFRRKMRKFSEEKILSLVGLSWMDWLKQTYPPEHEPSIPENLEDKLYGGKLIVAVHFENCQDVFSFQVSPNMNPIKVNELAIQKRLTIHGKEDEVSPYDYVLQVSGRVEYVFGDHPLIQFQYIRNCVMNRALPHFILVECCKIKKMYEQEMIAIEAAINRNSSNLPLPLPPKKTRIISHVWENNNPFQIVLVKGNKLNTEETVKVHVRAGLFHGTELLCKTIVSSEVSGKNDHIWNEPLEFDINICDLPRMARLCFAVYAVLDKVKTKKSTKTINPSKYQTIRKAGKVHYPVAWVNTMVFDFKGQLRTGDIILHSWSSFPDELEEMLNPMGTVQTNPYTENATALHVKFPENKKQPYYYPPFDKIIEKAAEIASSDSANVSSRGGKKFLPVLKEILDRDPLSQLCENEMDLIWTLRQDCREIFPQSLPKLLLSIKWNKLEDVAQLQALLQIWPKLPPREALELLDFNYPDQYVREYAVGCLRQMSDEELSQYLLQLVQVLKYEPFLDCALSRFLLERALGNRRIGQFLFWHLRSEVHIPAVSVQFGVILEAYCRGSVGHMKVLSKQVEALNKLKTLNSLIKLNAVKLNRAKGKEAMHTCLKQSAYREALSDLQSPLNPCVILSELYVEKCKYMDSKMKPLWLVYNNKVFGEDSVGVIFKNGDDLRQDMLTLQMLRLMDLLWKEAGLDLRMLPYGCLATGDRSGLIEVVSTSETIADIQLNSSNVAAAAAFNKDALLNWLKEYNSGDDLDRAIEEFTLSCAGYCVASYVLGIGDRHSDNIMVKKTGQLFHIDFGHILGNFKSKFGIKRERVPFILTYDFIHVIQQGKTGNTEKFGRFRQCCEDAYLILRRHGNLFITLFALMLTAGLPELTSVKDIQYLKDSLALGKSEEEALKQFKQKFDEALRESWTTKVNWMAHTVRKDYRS

[3] = target: T1, Phosphatidylinositol 4,5-bisphosphate 3-kinase catalytic subunit alpha isoform; experiment: Inhibition of recombinant human myristoylated PI3Kalpha catalytic domain expressed in Rat1 cells assessed as reduction in Akt phosphorylation at […] residue after 1 hr by alpha screen Surefire assay; format: cell-based
[4] = target: T2, Phosphatidylinositol 4,5-bisphosphate 3-kinase catalytic subunit beta isoform; experiment: Inhibition of recombinant human myristoylated PI3Kbeta catalytic domain expressed in Rat1 cells assessed as reduction in Akt phosphorylation at […] residue after 1 hr by alpha screen Surefire assay; format: cell-based
[5] = Inhibition of PI3Kdelta in 50% rat blood assessed as reduction in anti-IgM stimulated CD86 expression pretreated for 1 hr followed by anti-IgM stimulation after 24 hrs by flow cytometric analysis
Summary of the method: (§1)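 Rat 50% whole blood; B cells stimulated with anti-IgM/IL-4; readouts pAKT or CD86.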

Cynomolgus monkey [6] = experiment: Ex-vivo inhibition of PI3Kdelta in po dosed cynomolgus monkey assessed as reduction in anti-IgM-induced AKT phosphorylation at ser473 residue in whole blood pretreated up to 24 hrs followed by anti-IgM stimulation after 20 mins by flow cytometric analysis; format: functional, organism-based; conditions: Macaca fascicularis
[7] = Inhibition of PI3Kdelta in 50% rat blood assessed as reduction in anti-IgM stimulated AKT phosphorylation at ser473 residue pretreated for 1.5 hr followed by anti-IgM stimulation after 10 mins by flow cytometric analysis; summary of the method: as §1
[8] = target: Phosphatidylinositol 4-kinase beta (Homo sapiens, UniProt Q9UBF8); experiment: Inhibition of PI4Kbeta (unknown origin) using phosphatidyl inositol/n-Octyl-glucoside as substrate measured after 30 mins by KinaseGlo assay
Phosphatidylinositol 4-kinase beta, sequence (Q9UBF8 whole entry): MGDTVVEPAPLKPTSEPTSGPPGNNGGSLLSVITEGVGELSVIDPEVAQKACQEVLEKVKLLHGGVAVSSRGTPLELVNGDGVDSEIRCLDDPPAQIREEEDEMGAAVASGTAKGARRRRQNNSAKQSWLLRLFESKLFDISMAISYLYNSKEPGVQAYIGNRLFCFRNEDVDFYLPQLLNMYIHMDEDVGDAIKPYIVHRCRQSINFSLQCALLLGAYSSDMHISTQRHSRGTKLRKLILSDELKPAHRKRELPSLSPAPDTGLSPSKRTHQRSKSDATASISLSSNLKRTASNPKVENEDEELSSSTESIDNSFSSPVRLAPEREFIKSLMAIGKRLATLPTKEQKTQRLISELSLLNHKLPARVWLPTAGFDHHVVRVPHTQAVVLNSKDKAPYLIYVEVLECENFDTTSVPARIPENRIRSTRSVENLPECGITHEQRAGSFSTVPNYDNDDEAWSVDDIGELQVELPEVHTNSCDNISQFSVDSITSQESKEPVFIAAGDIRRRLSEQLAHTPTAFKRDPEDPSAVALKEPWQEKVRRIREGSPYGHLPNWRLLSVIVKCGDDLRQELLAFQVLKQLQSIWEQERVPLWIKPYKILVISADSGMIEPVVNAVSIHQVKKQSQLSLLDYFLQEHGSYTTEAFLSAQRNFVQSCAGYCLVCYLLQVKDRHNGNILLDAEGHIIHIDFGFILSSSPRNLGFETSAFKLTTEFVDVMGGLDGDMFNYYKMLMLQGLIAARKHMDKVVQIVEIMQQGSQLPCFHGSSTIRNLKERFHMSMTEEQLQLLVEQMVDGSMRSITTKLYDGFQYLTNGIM

[9] = target: DNA-dependent protein kinase catalytic subunit (Homo sapiens, UniProt P78527); experiment: Inhibition of DNA-PK (unknown origin) using peptide substrate assessed as reduction in incorporation of radioactive 33p into substrate by liquid scintillation counting method
[10] = target: 3',5'-cyclic-AMP phosphodiesterase 4D (Homo sapiens, UniProt Q08499); experiment: Inhibition of recombinant human PDE4D
3',5'-cyclic-AMP phosphodiesterase 4D, sequence (Q08499 whole entry): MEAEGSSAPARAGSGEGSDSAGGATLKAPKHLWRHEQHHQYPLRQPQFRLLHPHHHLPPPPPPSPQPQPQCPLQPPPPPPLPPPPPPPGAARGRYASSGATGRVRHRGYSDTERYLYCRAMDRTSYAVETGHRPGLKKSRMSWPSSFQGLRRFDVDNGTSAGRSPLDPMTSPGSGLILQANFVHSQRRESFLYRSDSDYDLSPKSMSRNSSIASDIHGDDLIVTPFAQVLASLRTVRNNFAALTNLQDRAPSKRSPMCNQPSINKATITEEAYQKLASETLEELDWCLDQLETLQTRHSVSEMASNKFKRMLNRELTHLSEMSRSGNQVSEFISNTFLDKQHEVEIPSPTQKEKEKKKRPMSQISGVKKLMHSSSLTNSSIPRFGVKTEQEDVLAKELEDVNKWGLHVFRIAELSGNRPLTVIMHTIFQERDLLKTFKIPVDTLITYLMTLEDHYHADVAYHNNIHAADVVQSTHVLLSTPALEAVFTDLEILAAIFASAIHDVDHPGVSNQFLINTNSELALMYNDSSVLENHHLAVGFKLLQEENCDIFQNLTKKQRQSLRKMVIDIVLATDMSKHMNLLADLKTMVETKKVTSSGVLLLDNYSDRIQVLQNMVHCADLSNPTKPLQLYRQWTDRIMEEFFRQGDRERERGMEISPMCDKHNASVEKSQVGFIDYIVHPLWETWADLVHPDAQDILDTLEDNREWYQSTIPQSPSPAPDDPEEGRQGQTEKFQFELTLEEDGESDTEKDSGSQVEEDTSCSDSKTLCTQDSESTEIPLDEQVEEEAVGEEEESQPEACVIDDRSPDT

[11] = target: Ribosomal protein S6 kinase alpha-5 (Homo sapiens) (UniProt O75582); experiment: Inhibition of wild-type human partial length RPS6KA5 expressed in bacterial expression system at 10 uM by Kinomescan method relative to control
Ribosomal protein S6 kinase alpha-5 (Homo sapiens), sequence (O75582 whole entry, looked up): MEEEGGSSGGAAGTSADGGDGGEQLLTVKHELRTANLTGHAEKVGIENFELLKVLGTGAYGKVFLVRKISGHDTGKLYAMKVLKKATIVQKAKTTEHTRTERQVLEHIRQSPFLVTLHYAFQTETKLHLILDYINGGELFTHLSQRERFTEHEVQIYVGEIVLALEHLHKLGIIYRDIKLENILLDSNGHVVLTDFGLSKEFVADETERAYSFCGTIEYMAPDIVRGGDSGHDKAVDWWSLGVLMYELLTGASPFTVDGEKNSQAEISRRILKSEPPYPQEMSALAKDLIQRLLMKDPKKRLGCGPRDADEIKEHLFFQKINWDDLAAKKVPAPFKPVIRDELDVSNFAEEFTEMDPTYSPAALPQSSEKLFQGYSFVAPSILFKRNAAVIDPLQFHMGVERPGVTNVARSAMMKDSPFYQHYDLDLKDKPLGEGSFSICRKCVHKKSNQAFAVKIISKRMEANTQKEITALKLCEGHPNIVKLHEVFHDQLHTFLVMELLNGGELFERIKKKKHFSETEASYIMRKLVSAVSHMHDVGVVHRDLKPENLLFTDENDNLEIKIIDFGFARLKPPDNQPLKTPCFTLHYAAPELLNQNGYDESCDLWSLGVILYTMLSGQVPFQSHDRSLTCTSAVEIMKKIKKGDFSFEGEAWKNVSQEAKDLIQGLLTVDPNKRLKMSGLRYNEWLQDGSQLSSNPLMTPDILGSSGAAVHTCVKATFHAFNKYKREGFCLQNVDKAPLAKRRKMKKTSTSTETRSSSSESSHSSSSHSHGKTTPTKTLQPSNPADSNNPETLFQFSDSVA

[12] = Clearance in Sprague-Dawley rat at 1 mg/kg, iv by RP-HPLC analysis; format: ADME, organism-based; conditions: in vivo
[13] = Volume of distribution at steady state in Sprague-Dawley rat at 1 mg/kg, iv by RP-HPLC analysis; format: ADME, organism-based; conditions: in vivo, read-out: Vdss
Rattus norvegicus [14] = experiment: Dose normalized AUC in Sprague-Dawley rat at 1 mg/kg, iv by RP-HPLC analysis; format: ADME, organism-based; conditions: in vivo
Summary of the method: (§2)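 Single-dose PK in naive animals, with the compound given as the crystalline free base. Plasma exposure was expressed as AUC normalised to dose.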

Rattus norvegicus [15] = experiment: Dose normalized AUC in Sprague-Dawley rat at 3 mg/kg, po by RP-HPLC analysis; format: ADME, organism-based; conditions: in vivo
[16] = Oral bioavailability in Sprague-Dawley rat at 3 mg/kg by RP-HPLC analysis; format: ADME, organism-based; conditions: in vivo
Rattus norvegicus [17] = experiment: Dose normalized Cmax in Sprague-Dawley rat at 3 mg/kg, po by RP-HPLC analysis; format: ADME, organism-based; conditions: in vivo
[18] = Tmax in Sprague-Dawley rat at 3 mg/kg, po by RP-HPLC analysis; format: ADME, organism-based; conditions: in vivo
Rattus norvegicus [19] = experiment: Dose normalized AUC in Sprague-Dawley rat at 30 mg/kg, po by RP-HPLC analysis; format: ADME, organism-based; conditions: in vivo
[20] = Oral bioavailability in Sprague-Dawley rat at 30 mg/kg by RP-HPLC analysis; format: ADME, organism-based; conditions: in vivo
Rattus norvegicus [21] = experiment: Dose normalized Cmax in Sprague-Dawley rat at 30 mg/kg, po by RP-HPLC analysis; format: ADME, organism-based; conditions: in vivo
[22] = Clearance in Beagle dog at 0.1 mg/kg, iv by RP-HPLC analysis; format: ADME, organism-based, Canis lupus familiaris; conditions: in vivo
[23] = Terminal half life in Beagle dog at 0.1 mg/kg, iv by RP-HPLC analysis; format: ADME, organism-based, Canis lupus familiaris; conditions: in vivo, read-out: beta t1/2 (converted)
[24] = Oral bioavailability in Beagle dog at 0.3 mg/kg by RP-HPLC analysis; format: ADME, organism-based, Canis lupus familiaris; conditions: in vivo
[25] = Terminal half life in cynomolgus monkey at 0.1 mg/kg, iv by RP-HPLC analysis; format: ADME, organism-based, Macaca fascicularis; conditions: in vivo, read-out: beta t1/2 (converted)
Cynomolgus monkey [26] = experiment: Dose normalized AUC in cynomolgus monkey at 0.1 mg/kg, iv by RP-HPLC analysis; format: ADME, organism-based, Macaca fascicularis; conditions: in vivo
Cynomolgus monkey [27] = experiment: Dose normalized AUC in cynomolgus monkey at 0.3 mg/kg, po by RP-HPLC analysis; format: ADME, organism-based, Macaca fascicularis; conditions: in vivo; summary of the method: as §2
[28] = Oral bioavailability in cynomolgus monkey at 0.3 mg/kg by RP-HPLC analysis; format: ADME, organism-based, Macaca fascicularis; conditions: in vivo
[29] = Tmax in cynomolgus monkey at 0.3 mg/kg, po by RP-HPLC analysis; format: ADME, organism-based, Macaca fascicularis; conditions: in vivo
[30] = Protein binding in dog plasma; format: ADME, cell-free, Canis lupus familiaris; conditions: read-out: PPB
Rattus norvegicus [31] = experiment: In-vivo inhibition of PI3Kdelta in sheep RBC-sensitized OFA-rat assessed as reduction in antigen-specific antibody response to SRBC by measuring plaque formation at 30 mg/kg, po bid treated for 4 days starting from day 1 of immunization by microscopic method relative to control; format: functional
Rattus norvegicus [32] = experiment: (§3) Antiarthritic activity in Lewis rat type-2 collagen-induced arthritis model assessed as reduction in IgG antibodies at 3 to 10 mg/kg, po bid administered prior to disease onset for 19 days starting from 5 days post type-2 collagen-induction measured post last dose by ELISA; format: functional, organism-based
Summary of the method: (§4)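 Rat collagen-induced arthritis, prophylactic regimen: dosing starts before disease onset, b.i.d. Readouts are anti-rat collagen antibodies, paw swelling, and histology (inflammatory cell infiltration, proteoglycan loss, joint erosion).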

Rattus norvegicus [33] = experiment: Antiarthritic activity in Lewis rat type-2 collagen-induced arthritis model assessed as reduction in paw swelling at 3 to 10 mg/kg, po bid administered prior to disease onset for 19 days starting from 5 days post type-2 collagen-induction measured 3 times a week measured up to 19 days; format: functional, organism-based; summary of the method: as §4
Rattus norvegicus [34] = experiment: as §3, with “joint erosion” for “IgG antibodies”, “giemsa/safranin O staining based histopathological analysis” for “ELISA”; format: functional, organism-based; summary of the method: as §4
Rattus norvegicus [35] = experiment: Toxicity in Lewis rat type-2 collagen-induced arthritis model at 3 to 10 mg/kg, po bid; format: organism-based; conditions: in vivo
Summary of the method: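 Rat collagen-induced arthritis, dosed b.i.d. either prophylactically (before disease onset) or therapeutically (once paw swelling was evident). Tolerability was judged by overt signs of toxicity across the multi-dose study. Disease endpoints were anti-rat collagen antibodies, paw swelling, inflammatory cell infiltration, proteoglycan loss and joint erosion.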

[36] = Lipophilicity, log P of the compound by artificial membrane based assay; format: physicochemical
[37] = Intrinsic clearance in rat liver microsomes assessed per mg protein; format: ADME, microsome; conditions: read-out: CLH

T1 sequence (P42336 whole entry, canonical isoform): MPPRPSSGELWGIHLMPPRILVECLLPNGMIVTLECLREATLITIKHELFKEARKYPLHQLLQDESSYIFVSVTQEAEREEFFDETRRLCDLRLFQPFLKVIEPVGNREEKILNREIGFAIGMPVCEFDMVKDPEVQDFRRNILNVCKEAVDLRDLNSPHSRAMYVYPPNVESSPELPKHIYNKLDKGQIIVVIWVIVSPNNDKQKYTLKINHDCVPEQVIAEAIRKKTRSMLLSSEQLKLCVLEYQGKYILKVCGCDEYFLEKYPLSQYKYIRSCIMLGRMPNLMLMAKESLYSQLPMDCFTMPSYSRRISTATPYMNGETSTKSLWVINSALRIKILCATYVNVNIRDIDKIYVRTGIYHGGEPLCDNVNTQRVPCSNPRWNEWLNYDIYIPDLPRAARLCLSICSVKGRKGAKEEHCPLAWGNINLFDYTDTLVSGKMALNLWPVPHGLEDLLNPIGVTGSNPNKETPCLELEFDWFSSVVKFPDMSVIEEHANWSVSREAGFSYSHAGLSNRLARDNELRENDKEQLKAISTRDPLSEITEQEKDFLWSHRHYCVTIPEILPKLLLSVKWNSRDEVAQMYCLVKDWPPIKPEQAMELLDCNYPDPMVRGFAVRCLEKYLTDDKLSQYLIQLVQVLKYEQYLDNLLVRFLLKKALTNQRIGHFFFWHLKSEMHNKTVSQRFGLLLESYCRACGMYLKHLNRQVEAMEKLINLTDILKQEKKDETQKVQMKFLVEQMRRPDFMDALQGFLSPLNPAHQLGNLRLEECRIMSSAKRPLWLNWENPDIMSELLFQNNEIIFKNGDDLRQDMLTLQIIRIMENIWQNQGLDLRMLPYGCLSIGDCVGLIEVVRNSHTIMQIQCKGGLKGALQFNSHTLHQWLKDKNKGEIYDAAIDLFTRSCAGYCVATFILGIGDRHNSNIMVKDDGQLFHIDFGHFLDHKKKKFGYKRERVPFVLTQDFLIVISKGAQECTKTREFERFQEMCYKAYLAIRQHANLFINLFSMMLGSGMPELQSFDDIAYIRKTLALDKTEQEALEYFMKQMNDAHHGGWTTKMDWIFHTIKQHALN

IC50 [1]: 244 nM
IC50 [2]: 424 nM
IC50 [3]: 1670 nM
IC50 [4]: 2250 nM
IC50 [5]: 99 nM
IC50 (Cynomolgus monkey [6]): 84 to 140 nM
IC50 [7]: 150 nM
IC50 [8]: > 9100 nM
IC50 [9]: 880 nM
IC50 [10]: 4700 nM
inhibition [11]: 76%
clearance [12]: 28 mL/min/kg
Vd [13]: 3.1 L/kg
AUC/dose (Rattus norvegicus [14]): 1355 nM·h
AUC/dose (Rattus norvegicus [15]): 1165 nM·h
bioavailability [16]: 86%
Cmax/dose (Rattus norvegicus [17]): 391 nM
Tmax [18]: 24 min
AUC/dose (Rattus norvegicus [19]): 2107 nM·h
bioavailability [20]: > 100%
Cmax/dose (Rattus norvegicus [21]): 334 nM
clearance [22]: 2 mL/min/kg
half-life [23]: 90 min
bioavailability [24]: 58%
half-life [25]: 42 min
AUC/dose (Cynomolgus monkey [26]): 2250 nM·h
AUC/dose (Cynomolgus monkey [27]): 297 nM·h
bioavailability [28]: 13%
Tmax [29]: < 30 min
fraction unbound [30]: < 0.01
logP [36]: 3.2
microsomal CLint [37]: 55 µL/min/mg
Structure (SMILES): CCC(=O)N1CC[C@H](Nc2ncnc3c2CN(c2cnc(OC)c(C(F)(F)F)c2)CC3)C1 [LENIOLISIB]
inhibition in vivo at 30 mg/kg (Rattus norvegicus [31]): 96%
Activity (Rattus norvegicus [32]): Active
Activity (Rattus norvegicus [33]): Active
Activity (Rattus norvegicus [34]): Active
Activity (Rattus norvegicus [35]): Non-Toxic
